Assay outcomes as filed in PubChem BioAssay.
CHO parental Ca – ATP-evoked calcium signal inhibitors, parental CHO, primary screen, counter-screen for OX1R antagonist project, cell-based, fluorescence, Fluo-8 calcium dye | 0.63% of 330,000 active | parental CHO-K1, ATP-induced calcium, Fluo-8 fluorescence | inhibition, % at 5.6 µM;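 active = inhibition above that plate's mean sample inhibition plus 3 SD, cut at about 26% in these data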
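Test system: untransfected parental CHO cell line. Compound: one dose, 5.6 µM nominal. Detection: intracellular calcium via Fluo-8 no-wash fluorescent dye. Measure: % inhibition. Benchmarks: ATP-challenged DMSO wells low, unchallenged DMSO wells high.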
TAAR1 ag – human TAAR1 agonists, primary screen, Fluo-8 calcium fluorescence, CHO RD-HGA16 cells; Trace amine-associated receptor 1 (Homo sapiens), Q96RJ0; vehicle wells 0%, saturating PEA agonist 100%; 0.99% of 360,000 active; activation, % at 3 µM;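 active = activation above the mean activation of all test compounds in the run plus 3 SD, cut at about 38% in these data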
Target sequence (Q96RJ0 whole entry, looked up): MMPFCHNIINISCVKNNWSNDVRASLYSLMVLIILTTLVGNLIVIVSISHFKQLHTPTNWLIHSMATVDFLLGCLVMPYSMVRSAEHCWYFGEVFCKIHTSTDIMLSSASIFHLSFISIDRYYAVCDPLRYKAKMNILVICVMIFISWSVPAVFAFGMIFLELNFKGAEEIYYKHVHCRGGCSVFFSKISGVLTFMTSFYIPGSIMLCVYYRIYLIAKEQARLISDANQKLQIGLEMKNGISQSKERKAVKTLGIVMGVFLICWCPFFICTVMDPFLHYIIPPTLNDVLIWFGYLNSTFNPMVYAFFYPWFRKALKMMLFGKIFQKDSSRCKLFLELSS
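Test system: RD-HGA16 (CHO) cells co-expressing Gα16 and hTAAR1 | Doses: Single dose, 3 µM | Schedule: 17-24 h seeding, 75 min 37 °C dye, 30 min RT | Evaluation: % activation from peak over basal fluorescence ratio, DMSO-to-PEA scaled | Technique: Kinetic Fluo-8 calcium fluorescence | Benchmarks: Low control DMSO, high control PEA (EC100)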
TAAR1 antagonist – human TAAR1 antagonists, primary screen, Fluo-8 calcium fluorescence, CHO RD-HGA16 cells; 1.5% of 360,000 active; inhibition, % at 3 µM; AID 624466, 2012; antagonist;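 active = inhibition above a per-plate cutoff, the mean inhibition of test compounds on that plate plus 3 SD, cut at about 49% in these data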
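Material: CHO RD-HGA16 cells bearing hTAAR1; compound dosing: one-point dosing, 3 µM nominal final; schedule: dye loading 75 min at 37 °C, then 30 min room temperature; measured by: calcium fluorescence with Fluo-8; control set: vehicle and agonist controls; replication: n of 1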
OX1R antag-1 – antagonists of human orexin 1 receptor (OX1R); Orexin/Hypocretin receptor type 1 (Homo sapiens), O43613; OX1R-expressing cells, FRET antagonist read-out; inhibition, % at 6.6 µM; 1.8% of 330,000 active; AID 485270, 2010; in the data active = inhibition mostly above about 38%, no sharp cut-off; inactive = mostly below about 40%
OX1R antag-2 – OX1R (HCRTR1) antagonists, primary screen, fluorescence, CHO/OX1R cells, Fluo-8 calcium, orexin A. Fluo-8 calcium fluorescence. inhibition, % at 5 µM. 0.43% of 330,000 active. AID 434989, 2010;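 active = inhibition above its plate's threshold, mean inhibition of all tested compounds on the plate plus 3 SD, cut at about 37% in these data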
Of the large screens only hits and unclear results are named; the others gave an inactive call. Most compounds without a hit are left out; they make up all but 3.9% or so of the library.

NC(Cc1ccc(C(F)(F)F)cc1)c1csc(Nc2ccc(S(N)(=O)=O)cc2)n1 (centres undefined)	none (no result: CHO parental Ca, OX1R antag-1, OX1R antag-2)
O=C(Nc1ccc(Cl)cc1)C1Cc2c(-c3ccccc3)ccnc2O1 (centres undefined)	none (no result: CHO parental Ca, OX1R antag-1, OX1R antag-2)
CC1Sc2ccc(C(=O)OCc3ccccc3Cl)cc2NC1=O (centres undefined)	none
COc1cc(NC(=O)CSc2nnnn2C2CCCC2)cc(OC)c1	none
OCC1OC(Nc2ccccc2C=NO)C(O)C1O (centres undefined)	none (no result: CHO parental Ca, OX1R antag-1, OX1R antag-2)
CCC(=O)N1CCC2(CC1)Oc1ccc(Cl)cc1C(=O)C21CC(c2ccccc2)=NO1 (centres undefined)	TAAR1 antagonist 53.9
CN(C)S(=O)(=O)c1cccc(NC(=O)CNc2cccc(S(=O)(=O)N3CCCCC3)c2)c1	none (no result: CHO parental Ca, OX1R antag-1, OX1R antag-2)
C[C@H](CO)N1C[C@H](C)[C@@H](CN(C)C(=O)CN2CCOCC2)Oc2ncc(-c3cncnc3)cc2C1=O	none (no result: CHO parental Ca, OX1R antag-1, OX1R antag-2)
COc1ccc([C@H]2CC(=O)C=C(c3cccc(C(C)C)c3)C2)cc1OC	TAAR1 antagonist 66, OX1R antag-2 48
O=C(NCCc1ccc([N+](=O)[O-])cc1)c1ccccc1	none
O=C(COc1ccccc1-c1ccccc1)Nc1ccc(S(=O)(=O)NCc2ccco2)cc1	TAAR1 antagonist 60.8, OX1R antag-1 47.5
O=C(c1ccc(Cn2c(=O)[nH]c3ccccc3c2=O)cc1)N1CCN(c2ccccn2)CC1	none
CCOc1ccc(C(=O)CCC(=O)NCC(=O)Nc2c(C)cccc2C)cc1	none
CCCc1ccc(-c2cc(NC(=O)Cc3c(C)[nH]c4ccccc34)ccc2N(C)c2cccnc2)cc1	none (no result: CHO parental Ca, OX1R antag-1, OX1R antag-2)
COc1ccc2nc(-c3ccco3)c(-c3ccco3)nc2c1	none
Cc1cccn2c(=O)c3cc(C(=O)NCCN4CCOCC4)c(=N)n(CCCN4CCOCC4)c3nc12	OX1R antag-1 52
N=c1c(C(=O)NCc2ccc3c(c2)OCO3)cc2c(=O)n3ccccc3nc2n1CC1CCCO1 (centres undefined)	OX1R antag-1 69
Cc1cccc(C)c1NC(=O)c1c(C)nn(-c2ccccc2)c1Cl	none
c1ccc2c(c1)CCN(c1nc3ccccc3n3cnnc13)C2	OX1R antag-1 53
CCOC(=O)C1CCCN(S(=O)(=O)c2ccc(S(=O)(=O)N3CCCC3)cc2)C1 (centres undefined)	CHO parental Ca 37
O=C(NC1=NCCS1)c1ccc(-c2ccc(Cl)cc2)o1	OX1R antag-1 56.1
COCCN=C1N[C@@H](c2cccc(C(F)(F)F)c2)C(C(=O)OC)=C(C)N1Cc1ccccc1	none
CC(C)(C)S(=O)N1Cc2cc(C(=O)N3CCOCC3)nc(-c3cccc(Br)c3)c2[C@@H]1CCO (some centres undefined)	none (no result: CHO parental Ca, OX1R antag-1, OX1R antag-2)
O=[N+]([O-])c1ccc(-c2cnc(SCc3ccccc3Cl)[nH]2)cc1	TAAR1 antagonist 52
C=CCn1c(SCC(=O)Nc2cccc(S(N)(=O)=O)c2)nc2sc(C)c(C)c2c1=O	OX1R antag-1 33
OC(CNC1Cc2ccccc2C1)COc1ccc(Cl)cc1 (centres undefined)	none
CC(NC(=O)Nc1ccccc1O)(C(F)(F)F)C(F)(F)F	none
COc1cccc(/C=C/C(=O)OCC(=O)c2c[nH]c3ccccc23)c1OC	TAAR1 antagonist 54.2
N=c1c(C(=O)NC2CCCC2)cc2c(=O)n3ccccc3nc2n1CCCN1CCOCC1	OX1R antag-1 45
CCOc1ccc(NC(=O)CN(C)C(=O)c2cccc3ccccc23)cc1OCC	none (no result: CHO parental Ca, OX1R antag-1, OX1R antag-2)
COc1cc(NC(=O)c2cccs2)c(OC)cc1NC(=O)CCC(=O)Nc1ccc2ncccc2c1	TAAR1 antagonist 53 (no result: CHO parental Ca, OX1R antag-1, OX1R antag-2)
Cc1ccc([C@H]2C(C(=O)O)=CC[C@@H](c3ccc(C)cc3)N2S(=O)(=O)c2ccccc2C)cc1	OX1R antag-1 45
O=C(/C=C/c1ccccc1)NC(=S)NNC(=O)Cc1cccs1	TAAR1 ag 52.7
CN(c1ccccc1)S(=O)(=O)c1cccc(NC(=O)c2ccncc2)c1	none
Cc1cccc(C)c1C(O)c1ncc(-c2ccccc2Cl)[nH]1 (centres undefined)	none (no result: CHO parental Ca, OX1R antag-1, OX1R antag-2)
O=c1[nH]c2cc3c(cc2cc1CN(Cc1ccc2c(c1)OCO2)Cc1nnnn1CC1CCCO1)OCO3 (centres undefined)	OX1R antag-1 49
CC(=O)c1cccc(NC(=O)C2CCCN2S(=O)(=O)c2cccc3cccnc23)c1 (centres undefined)	OX1R antag-1 66.6
CN(c1ccccc1)S(=O)(=O)c1cccc(C(=O)NNC(=O)c2ccccc2)c1	OX1R antag-1 46
